Test results as given in ChEMBL document CHEMBL2311315, “Radiosynthesis and evaluation of [¹¹C-carbonyl]-labeled carbamates as fatty acid amide hydrolase radiotracers for positron emission tomography” (J Med Chem, 2013).

How the values were obtained:
[1] = Half life in phosphate buffer at pH 7.4 by HPLC analysis; assay type: physicochemical
Plasma = assay: Percentage unbound in human plasma after 10 mins by ultrafiltration method; assay type: ADME, cell-free
In short: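 Human plasma from 6 blood samples was spiked with [11C]-radiotracer, held 10 min at ambient temperature, then ultrafiltered by centrifugation. Ultrafiltrate and plasma were counted and weighed. Binding to the device was corrected using pH 7.4 phosphate buffer in place of plasma.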

[2] = 1-octanol-phosphate buffer partition coefficient, log D of the compound at pH 7.4; assay type: physicochemical; settings: octanol/water
In short: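 Radiotracer partitioned between 1-octanol and 0.02 M phosphate buffer, pH 7.4. Each determination replicated six times.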

[3] = target: T1, Fatty-acid amide hydrolase 1 (Rattus norvegicus) (UniProt P97612); assay: Ratio of IC50 for FAAH in rat brain homogenate in the absence of preincubation phase to IC50 for FAAH in rat brain homogenate after 45 mins preincubation phase; assay type: tissue-based
T1 sequence (whole entry): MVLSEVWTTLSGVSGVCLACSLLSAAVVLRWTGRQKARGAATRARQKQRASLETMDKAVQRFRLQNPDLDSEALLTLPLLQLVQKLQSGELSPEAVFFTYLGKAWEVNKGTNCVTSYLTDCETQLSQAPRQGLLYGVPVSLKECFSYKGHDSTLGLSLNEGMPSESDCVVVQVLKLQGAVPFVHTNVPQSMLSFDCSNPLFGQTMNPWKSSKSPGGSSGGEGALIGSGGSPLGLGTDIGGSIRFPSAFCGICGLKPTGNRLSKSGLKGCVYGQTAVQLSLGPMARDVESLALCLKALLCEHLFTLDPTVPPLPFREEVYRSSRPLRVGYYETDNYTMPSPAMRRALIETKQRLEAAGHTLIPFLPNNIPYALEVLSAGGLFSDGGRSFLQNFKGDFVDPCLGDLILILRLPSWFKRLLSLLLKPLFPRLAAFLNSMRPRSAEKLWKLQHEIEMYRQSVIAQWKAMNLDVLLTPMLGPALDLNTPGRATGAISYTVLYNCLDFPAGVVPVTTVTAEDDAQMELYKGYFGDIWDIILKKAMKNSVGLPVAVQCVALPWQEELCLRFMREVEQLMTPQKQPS

[4] = target: T2, Fatty-acid amide hydrolase 1 (Rattus norvegicus, UniProt P97612); assay: Inhibition of FAAH-mediated [3H]anandamide hydrolysis in rat brain homogenate assessed as [3H]ethanolamine production incubated for 45 mins prior to substrate addition measured after 10 mins by liquid scintillation counting analysis; assay type: tissue-based
T2 sequence (P97612 whole entry): T1 sequence (whole entry)
In short: (§1)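 Rat brain homogenate (0.5 μg protein) preincubated with inhibitor at 37 °C for 45 or 90 min, eight concentrations over 0.1–30 nM or six over 1–50 nM. Then 0.5 μM [3H]anandamide added for a further 10 min at 37 °C. Charcoal/HCl stop; [3H]ethanolamine in aqueous phase counted by scintillation. pI50 ± value reported, converted to IC50.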

[5] = target: T2, Fatty-acid amide hydrolase 1; assay: Inhibition of FAAH-mediated [3H]anandamide hydrolysis in rat brain homogenate assessed as [3H]ethanolamine production incubated for 90 mins prior to substrate addition measured after 10 mins by liquid scintillation counting analysis; assay type: tissue-based; in short: as §1
[6] = target: T1, Fatty-acid amide hydrolase 1 (Rattus norvegicus); assay: Inhibition of FAAH-mediated [3H]anandamide hydrolysis in rat brain homogenate assessed as [3H]ethanolamine production at 100 nM incubated for 60 mins prior to substrate addition measured after 10 mins by liquid scintillation counting analysis relative to control; assay type: tissue-based
In short: (§2)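 Rat brain homogenate (0.5 μg protein) preincubated with inhibitor 60 min, then 0.5 μM [3H]anandamide (ethanolamine-labelled) added and incubated a further 10 min at 37 °C. Reaction stopped with charcoal in 0.5 M HCl; aqueous [3H]ethanolamine counted by liquid scintillation with quench correction. Values are % inhibition ± SEM, n = 3.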

[7] = target: T1, Fatty-acid amide hydrolase 1 (Rattus norvegicus); assay: Inhibition of FAAH-mediated [3H]anandamide hydrolysis in rat brain homogenate assessed as [3H]ethanolamine production at 10 nM incubated for 60 mins prior to substrate addition measured after 10 mins by liquid scintillation counting analysis relative to control; assay type: tissue-based; in short: as §2
[8] = target: T1, Fatty-acid amide hydrolase 1 (Rattus norvegicus); assay: Inhibition of FAAH-mediated [3H]anandamide hydrolysis in rat brain homogenate assessed as [3H]ethanolamine production at 1 nM incubated for 60 mins prior to substrate addition measured after 10 mins by liquid scintillation counting analysis relative to control; assay type: tissue-based
In short: (§3)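 Rat brain homogenate (0.5 μg protein) preincubated with inhibitor 60 min, then 0.5 μM [3H]anandamide (ethanolamine-labelled) added and incubated a further 10 min at 37 °C. Reaction stopped with charcoal in 0.5 M HCl; aqueous [3H]ethanolamine counted by liquid scintillation with quench correction.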

[9] = target: T1, Fatty-acid amide hydrolase 1 (Rattus norvegicus); assay: Inhibition of FAAH-mediated [3H]anandamide hydrolysis in rat brain homogenate assessed as [3H]ethanolamine production at 0.1 nM incubated for 60 mins prior to substrate addition measured after 10 mins by liquid scintillation counting analysis relative to control; assay type: tissue-based; in short: as §3
Cortex [10] = assay: Biodistribution in URB597-pretreated Sprague-Dawley rat brain cortex at 0.3 to 0.8 nmol, iv administered 30 mins after URB597-treatment measured after 40 mins by gamma counting analysis; assay type: ADME, organism-based; settings: in vivo
In short: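 Rats received 2 mg/kg ip (2 mL/kg saline with Tween 80) of the FAAH inhibitor, or vehicle alone, 30 min before tracer. Tracer was 30–60 MBq iv by tail vein (0.3–0.8 nmol; buffered saline, 0.5% Tween 80), n = 5. Cortex was excised at 40 min, weighed, gamma counted and decay-corrected. Reported as SUV, mean ± SD. Compared with vehicle by Student's t test.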

Hypothalamus [11] = assay: Biodistribution in Sprague-Dawley rat brain hypothalamus at 0.3 to 0.8 nmol, iv after 40 mins by gamma counting analysis; assay type: ADME, organism-based; settings: in vivo
In short: (§4)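 Conscious male Sprague–Dawley rats (300–350 g), n = 5 per time point, received 30–60 MBq [11C]-radiotracer (70–170 GBq/μmol; 0.3–0.8 nmol) iv by tail vein in buffered saline with 0.5% Tween 80. Decapitated at 2 or 40 min. Dissected regions were weighed and gamma counted, decay-corrected to injection. Reported as SUV (%ID/g […]), mean ± SD.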

Hypothalamus [12] = assay: Biodistribution in Sprague-Dawley rat brain hypothalamus at 0.3 to 0.8 nmol, iv after 2 mins by gamma counting analysis; assay type: ADME, organism-based; settings: in vivo; in short: as §4
Cortex [13] = assay: Biodistribution in Sprague-Dawley rat brain cortex at 0.3 to 0.8 nmol, iv after 40 mins by gamma counting analysis; assay type: ADME, organism-based; settings: in vivo; in short: as §4
Cortex [14] = assay: Biodistribution in Sprague-Dawley rat brain cortex at 0.3 to 0.8 nmol, iv after 2 mins by gamma counting analysis; assay type: ADME, organism-based; settings: in vivo; in short: as §4
Rattus norvegicus = assay: Biodistribution in URB597-pretreated Sprague-Dawley rat brain parenchyma at 0.3 to 0.8 nmol, iv administered 30 mins after […]-treatment measured after 60 mins by gamma counting analysis; assay type: ADME, organism-based; settings: in vivo, 1 h
In short: (§5)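 Rats (n = 3–4) were injected iv with [11C]-radiotracer as in the biodistribution procedure. At various times, whole brain was homogenized and exhaustively extracted with aqueous acetonitrile. Extracted (unbound) and tissue-bound radioactivity were counted. Binding rate was fitted to a one-phase exponential association, Y = Ymax(1 − exp(−KX)). Blocking used ip pretreatment with the FAAH inhibitor.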

[15] = Half life in URB597-pretreated Sprague-Dawley rat brain parenchyma at 0.3 to 0.8 nmol, iv administered 30 mins after […]-treatment; assay type: ADME, organism-based; in short: as §5
Brain [16] = assay: Drug uptake in URB597-pretreated Sprague-Dawley rat brain parenchyma at 0.3 to 0.8 nmol, iv administered 30 mins after […]-treatment measured after 40 mins by gamma counting analysis; assay type: ADME, organism-based; settings: in vivo; in short: as §5
Brain [17] = assay: Drug uptake in URB597-pretreated Sprague-Dawley rat brain parenchyma at 0.3 to 0.8 nmol, iv administered 30 mins after […]-treatment measured after 5 mins by gamma counting analysis; assay type: ADME, organism-based; settings: in vivo; in short: as §5

Row | SUV (Cortex [10]) | SUV (Hypothalamus [11]) | SUV (Hypothalamus [12]) | Drug uptake (Cortex [13]) | SUV (Cortex [13]) | SUV (Cortex [14]) | Compound | t1/2 [1] | logD [2] | inhibition [6] | inhibition [7] | inhibition [8] | inhibition [9] | other results
1 |  |  |  |  |  |  | NC(=O)c1cccc(-c2cccc(OC(=O)NC3CCCCC3)c2)c1 [URB-597] | 19 h | 3.61 |  |  |  |  | Fu (Plasma): 0.48%
2 |  |  |  |  |  |  | O=C(NC1CCCCC1)Oc1ccc(O)c(-c2ccccc2)c1 | 121 h | 2.85 | 101% | 69% | 4% | -2% | Ratio IC50 [3]: 4; IC50 [4]: 9.4 nM; IC50 [5]: 4.9 nM; Fu (Plasma): 0.75%
3 | 0.27 | 1.25 | 1.21 | 80% | 2.49 | 1.63 | CCCCCCN[11C](=O)Oc1ccc(O)c(-c2ccccc2)c1 |  |  |  |  |  |  | 
4 |  |  |  |  |  |  | CCCCCCNC(=O)Oc1cccc(C2=NCCO2)c1 | 8.7 h | 3.33 | 100% | 100% | 74% | 9% | Ratio IC50 [3]: 4; IC50 [4]: 1.2 nM; IC50 [5]: 0.55 nM
5 |  |  |  |  |  |  | O=C(NC1CCCC1)Oc1cccc(C2=NCCO2)c1 | 4.6 h | 2.35 | 99% | 40% | 4% | -2% | 
6 |  |  |  |  |  |  | O=C(NC1CCCC1)Oc1ccc(O)c(-c2ccccc2)c1 | 138 h | 2.8 | 99% | 80% | 15% | -8% | 
7 |  |  |  |  |  |  | CN1CCC(NC(=O)Oc2cccc(C3=NCCO3)c2)CC1 | 0.8 h |  | 8% | 3% | 12% | 6% | 
8 |  |  |  |  |  |  | CCCCCCNC(=O)Oc1ccc(O)c(-c2ccccc2)c1 | 77 h | 3.67 | 100% | 97% | 44% | 9% | Fu (Plasma): 0.35%
9 | 0.36 | 1.14 | 1.61 | 80% | 2.49 | 2.4 | O=[11C](NC1CCCCC1)Oc1ccc(O)c(-c2ccccc2)c1 |  |  |  |  |  |  | Drug uptake (Rattus norvegicus): 90%; half-life [15]: 6.6 min
10 |  |  |  |  |  |  | CN1CCC(NC(=O)Oc2ccc(O)c(-c3ccccc3)c2)CC1 | 25 h |  | 12% | 1% | -0.5% | 2% | 
11 | 0.23 | 1.48 | 1.81 | 80% | 3.37 | 2.68 | O=[11C](NC1CCC1)Oc1ccc(O)c(-c2ccccc2)c1 |  |  |  |  |  |  | 
12 |  |  |  |  |  |  | O=C(NC1CCC1)Oc1ccc(O)c(-c2ccccc2)c1 | 89 h | 3.42 | 101% | 70% | 8% | -0.1% | 
13 |  |  |  |  |  |  | CN1CCC(NC(=O)Oc2cccc(-c3ccccc3)c2)CC1 |  |  | 13% | 6% | 9% | 6% | 
14 |  |  |  |  |  |  | O=C(NC1CCCCC1)Oc1cccc(C2=NCCO2)c1 | 5.1 h | 3.01 | 99% | 97% | 31% | 0.2% | 

Row | Compound | SUV (Cortex [10]) | SUV (Hypothalamus [11]) | SUV (Hypothalamus [12]) | Drug uptake (Cortex [13]) | SUV (Cortex [13]) | SUV (Cortex [14]) | t1/2 [1] | logD [2] | inhibition [6] | inhibition [7] | inhibition [8] | inhibition [9] | other results
15 | O=[11C](NC1CCCC1)Oc1ccc(O)c(-c2ccccc2)c1 | 0.33 | 1.22 | 1.87 | 80% | 3.09 | 2.36 |  |  |  |  |  |  | Drug uptake (Rattus norvegicus): 90%; half-life [15]: 5.5 min; Drug uptake (Brain [16]): Not Active; Drug uptake (Brain [17]): Not Active
16 | NC(=O)c1cccc(-c2cccc(O[11C](=O)NC3CCCCC3)c2)c1 | 0.17 | 0.51 | 0.47 | 80% | 0.94 | 0.79 |  |  |  |  |  |  | 
